# From publication PMC6904838 (International Journal for Parasitology: Drugs and Drug …, 2019)
# How the values were obtained:
# [1] = test system: L. infantum promastigotes; assay: In vitro assay on iRFP-L. infantum promastigotes; assay type: cell-based, Leishmania infantum
# In short: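 iRFP-expressing L. infantum BCN150 promastigotes at 1 × 10^6 cells/mL in supplemented M199 (25 mM HEPES pH 6.9, 10% FBS). DMSO stocks were diluted in M199 to 0.01–200 μM final, with 72 h exposure at 26 °C. Viability was read as 713 nm infrared fluorescence, in triplicate. EC50 came from nonlinear fits. SIp = HepG2 72 h Alamar Blue CC50 / promastigote EC50.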
# L. infantum amastigotes = assay type: cell-based, Leishmania infantum
# In short: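 Female BALB/c mice were infected intraperitoneally with 10^8 iRFP-expressing metacyclic promastigotes. After five weeks, spleen cells were collagenase-dispersed into RPMI with 10% FBS and exposed to test compound (0.01–200 μM) at 37 °C, 5% CO2. After 72 h, amastigote viability was read by infrared fluorescence at 713 nm, and EC50 came from a nonlinear fit. HepG2 CC50 (Alamar Blue, 72 h, 0.01–200 μM) was divided by this EC50.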
# HepG2 cytotoxicity = assay type: cell-based; conditions: human, HepG2 cells (ATCC HB-8065)
# In short: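 HepG2 human hepatocarcinoma cells in Glutamax DMEM with 10% FBS and penicillin/streptomycin, seeded and held at 37 °C under 5% CO2. Serial dilutions of test compound (0.01–200 μM) added, viability read after 72 h by Alamar Blue per manufacturer's protocol. CC50 derived by non-linear fitting of viability versus concentration.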
smiles,measurement,setting,value
"CCCCCCCCCCCCCCCCOP(=O)([O-])OCC[N+](C)(C)C [MTF, Miltefosine]",SIp: Selectivity Index for promastigotes (CC50 HepG2/EC50 promastigotes),[1],8.5
same,SIa: Selectivity Index for amastigotes (CC50 HepG2/EC50 amastigotes),L. infantum amastigotes,21
same,CC50 at 72 h,HepG2 cytotoxicity,50.4 ± 4.3 µM
